Experimental findings from ChEMBL document CHEMBL2203099, “Identification of a crucial amino acid in the helix position 6.51 of human tachykinin neurokinin 1 and 3 receptors contributing to the insurmountable mode of antagonism by dual NK₁/NK₃ antagonists” (J Med Chem, 2012) are described below.

In general, pKi refers to −log10 of the Ki, conventionally taken in molar units. Low readings indicate a large Ki, high ones a small Ki. As usually defined, the ED50 is the dose that gives a 50% effect, or the effect in half of the subjects. A low value points to an effect at a small dose.

SMILES strings stand for the structures. Where a chain is given by its changes, count along the chain named. pKi: −log10 of the molar value. The source made the active and inactive calls. The calls are words filed in the database; no cut-off is given here.

Test [1] addresses Substance-P receptor (Homo sapiens, UniProt P25103). The test can be described thus: Binding affinity at human NK1 receptor.
Test [2] concerns the target T1, Substance-P receptor (Homo sapiens, UniProt P25103, F264Y). The test can be described thus: Partial noncompetitive inhibition of human F264Y6.51 mutant expressed in HEK293 cells assessed as decrease in SP1-induced [3H]IP accumulation after 20 mins. It counts as cell-based. The following applies: read-out: pA2 (converted).
The subject of test [3] is Gerbillinae. The test can be described thus: Inhibition of foot tapping response in po dosed gerbil. It counts as functional.
Test [4] has as its system HEK293. As to the kind of experiment: Selectivity ratio of Ki for human NK3 H316F mutant expressed in HEK293 cells to Ki for wild type human NK3 receptor expressed in HEK293 cells. It counts as cell-based.
The target of test [5] is Neuromedin-K receptor (Homo sapiens, UniProt P29371, H316F). The test can be described thus: Displacement of radioligand [3H]osanetant at human NK3 H316F mutant expressed in HEK293 cells. It counts as cell-based.
Sequence of Neuromedin-K receptor (P29371 whole entry H316F): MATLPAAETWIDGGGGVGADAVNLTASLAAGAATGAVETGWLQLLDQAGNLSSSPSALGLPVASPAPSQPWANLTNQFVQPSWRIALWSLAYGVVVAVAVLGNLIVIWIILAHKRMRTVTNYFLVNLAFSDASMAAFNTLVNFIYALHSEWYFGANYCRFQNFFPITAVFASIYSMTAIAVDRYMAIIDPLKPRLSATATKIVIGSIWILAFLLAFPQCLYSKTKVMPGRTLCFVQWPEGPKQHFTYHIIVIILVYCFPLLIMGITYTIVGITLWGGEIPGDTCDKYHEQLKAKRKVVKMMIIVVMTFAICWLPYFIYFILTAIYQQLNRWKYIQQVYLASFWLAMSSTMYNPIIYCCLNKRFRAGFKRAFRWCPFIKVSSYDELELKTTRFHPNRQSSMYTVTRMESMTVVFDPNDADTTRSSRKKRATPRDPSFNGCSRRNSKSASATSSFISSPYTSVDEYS
Test [6] relates to T2, Neuromedin-K receptor (Homo sapiens), P29371 [Y315F].
T2 sequence (whole entry): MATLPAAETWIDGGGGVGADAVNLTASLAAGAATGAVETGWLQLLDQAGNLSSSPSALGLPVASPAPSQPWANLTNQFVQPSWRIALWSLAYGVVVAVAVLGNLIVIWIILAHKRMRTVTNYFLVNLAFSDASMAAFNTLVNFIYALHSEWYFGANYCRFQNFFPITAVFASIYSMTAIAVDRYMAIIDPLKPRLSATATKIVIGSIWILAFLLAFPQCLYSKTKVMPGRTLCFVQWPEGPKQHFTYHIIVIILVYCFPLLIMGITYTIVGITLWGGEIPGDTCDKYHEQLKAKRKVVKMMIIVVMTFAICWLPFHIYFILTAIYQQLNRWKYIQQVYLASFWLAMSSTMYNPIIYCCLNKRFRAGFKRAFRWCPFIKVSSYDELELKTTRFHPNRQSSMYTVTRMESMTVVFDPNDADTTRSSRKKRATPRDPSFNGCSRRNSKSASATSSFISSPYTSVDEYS
As to the kind of experiment: Antagonist activity at human NK3 Y315F6.51 mutant expressed in HEK293 cells assessed as decrease in [MePhe7]NKB-induced [3H]IP accumulation at 10 nM after 20 mins. It counts as functional, cell-based.

Test [7] concerns the target T1, Substance-P receptor. As to the kind of experiment: Displacement of radioligand [3H]SP from human NK1 F264Y6.51 mutant expressed in HEK293 cells. It counts as cell-based. In outline: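 Membranes from transiently transfected HEK293 cells, 2.5 μg protein/well, in 50 mM HEPES pH 7.4 with 3 mM MnCl2, phosphoramidon, leupeptin and 0.04% BSA. 10 competitor concentrations (0.0003–10 μM), 90 min at rt. Nonspecific binding with 10 μM NK1 antagonist. Filtration, then scintillation counting. Ki by Cheng–Prusoff. Three experiments, each in duplicate.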

Test [8] concerns T3, Neuromedin-K receptor (Homo sapiens), P29371 [Y247F].
T3 sequence (whole entry): T2 sequence (whole entry) with Y247F, F315Y
The test can be described thus: Noncompetitive inhibition at human NK3 Y247F5.38 mutant expressed in HEK293 cells assessed as decrease in [MePhe7]NKB-induced [3H]IP accumulation after 20 mins. The test is classed as cell-based. The procedure, abridged: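 HEK293 cells transiently expressing human NK3 WT or mutant, labeled with myo-[³H]inositol in LiCl buffer. Antagonist preincubated 20 min at 37 °C, then [MePhe⁷]NKB (0.01 nM–1 μM) added for 45 min at 37 °C. [³H]IP read by SPA beads. Schild analysis of EC50 shift and Emax depression across increasing antagonist concentrations gives pA2, slope and mode of antagonism.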

T1 sequence (P25103 whole entry F264Y): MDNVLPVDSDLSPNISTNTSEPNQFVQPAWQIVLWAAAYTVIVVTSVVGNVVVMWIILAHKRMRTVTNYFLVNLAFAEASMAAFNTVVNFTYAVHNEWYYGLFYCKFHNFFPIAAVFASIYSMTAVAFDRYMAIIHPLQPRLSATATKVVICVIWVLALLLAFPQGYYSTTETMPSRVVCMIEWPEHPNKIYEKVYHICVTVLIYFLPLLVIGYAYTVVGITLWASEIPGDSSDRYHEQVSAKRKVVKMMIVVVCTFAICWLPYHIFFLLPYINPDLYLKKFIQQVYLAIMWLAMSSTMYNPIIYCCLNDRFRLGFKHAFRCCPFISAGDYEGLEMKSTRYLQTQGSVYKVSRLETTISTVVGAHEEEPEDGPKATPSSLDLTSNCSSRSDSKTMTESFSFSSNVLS
Sequence of Substance-P receptor (Homo sapiens, UniProt P25103) (P25103 whole entry): as the sequence (P25103 whole entry F264Y) above, with Y264F counted along it

As to `Cc1cc(F)ccc1-c1cc(N2CC[C@H](O)[C@H]2CO)ncc1N(C)C(=O)C(C)(C)c1cc(C(F)(F)F)cc(C(F)(F)F)c1`, the pKi was 9.15 in test [1], 7.90 in test [5] and 8.96 in test [7]. Moreover, the Kb in test [2] is 28.8 nM. In test [3], the median effective dose (ED50) came out at 0.4 mg/kg. Further, in test [4], the Ratio Ki was 4.3. Also, the result in test [6] was Active. Also, in test [8], the inhibition entry is “Active”.
